Results reported in ChEMBL document CHEMBL1144557, “The novel C-5 aryl, alkenyl, and alkynyl substituted uracil derivatives of L-ascorbic acid: synthesis, cytostatic, and antiviral activity evaluations” (Bioorg Med Chem, 2007).
In brackets after ≈: the same amount, converted by molar mass.

Assays:
[1] = Antiproliferative activity against human Molt4/C8 cells; format: functional, cell-based; conditions: MOLT-4
Summary of the method: (§1)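 Suspension cells seeded at 50 × 10³ cells/well with a range of test compound concentrations. Cell number counted with a Coulter counter after 2 days (L1210) or 3 days (Molt4/C8, CEM). IC50 is the concentration that cuts cell growth by 50% versus untreated controls, read from plots of cell number (% of control) against concentration.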

CCRF-CEM = experiment: Antiproliferative activity against human CEM cells; format: functional, cell-based; summary of the method: as §1
HeLa = experiment: Antiproliferative activity against human HeLa cells after 72 hrs by MTT assay; format: functional, cell-based
Summary of the method: (§2)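 Monolayers grown in DMEM with 10% FBS, 2 mM L-glutamine and penicillin/streptomycin at 37 °C, 5% CO2. Seeded at 1 × 10⁴–3 × 10⁴ cells/mL on day 0. Compounds from 0.04 M DMSO stocks added at five 10-fold dilutions (10⁻⁸–10⁻⁴ M final), with matched DMSO controls, for 72 h. MTT added for 4 h, formazan dissolved in DMSO, absorbance read at 570 nm. Percentage growth calculated against time-zero and untreated OD. IC50 is 50% inhibition of proliferation.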

MCF7 = experiment: Antiproliferative activity against human MCF7 cells after 72 hrs by MTT assay; format: functional, cell-based; conditions: MCF7, 72 h; summary of the method: as §2
MIA PaCa-2 = experiment: Antiproliferative activity against human MiaPaCa2 cells after 72 hrs by MTT assay; format: functional, cell-based; conditions: Homo sapiens, MIA PaCa-2, 72 h; read-out: IC50; summary of the method: as §2
HEp-2 = experiment: Antiproliferative activity against human Hep2 cells after 72 hrs by MTT assay; format: functional, cell-based; conditions: HEp-2, 72 h; summary of the method: as §2
SW-620 = experiment: Antiproliferative activity against human SW620 cells after 72 hrs by MTT assay; format: functional, cell-based; conditions: SW-620, 72 h; summary of the method: as §2
WI-38 = experiment: Antiproliferative activity against human WI38 cells after 72 hrs by MTT assay; format: functional, cell-based; conditions: WI-38, 72 h; summary of the method: as §2
Human alphaherpesvirus 1 [2] = experiment: Antiviral activity against HSV1 KOS-induced cytopathogenicity in HEL cells; format: functional; conditions: Human alphaherpesvirus 1, KOS
Human alphaherpesvirus 2 = experiment: Antiviral activity against HSV2 G-induced cytopathogenicity in HEL cells; format: functional; conditions: Human alphaherpesvirus 2, G
[3] = system: Vesicular stomatitis virus; experiment: Antiviral activity against in Vesicular stomatitis virus-induced cytopathogenicity in HEL cells; format: functional
Human alphaherpesvirus 1 [4] = experiment: Antiviral activity against HSV1 TK- KOS ACV -induced cytopathogenicity in HEL cells; format: functional; conditions: Human alphaherpesvirus 1, KOS
[5] = Cytotoxicity against HEL cells; format: cell-based; conditions: human
Summary of the method: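 Cells seeded at 5 × 10³ cells/well and exposed to medium containing a range of test compound concentrations. After 3 days at 37 °C, cell morphology examined microscopically. Reported as minimum cytotoxic concentration (MCC), the concentration causing a microscopically detectable alteration of normal cell morphology.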

Sindbis virus = experiment: Antiviral activity against Sindbis virus-induced cytopathogenicity in Vero cells; format: functional
Coxsackievirus B4 = experiment: Antiviral activity against Coxsackie virus B4-induced cytopathogenicity in Vero cells; format: functional; conditions: Enterovirus B
Punta Toro virus = experiment: Antiviral activity against Punta Toro virus-induced cytopathogenicity in Vero cells; format: functional
[6] = system: Vesicular stomatitis virus; experiment: Antiviral activity against in Vesicular stomatitis virus- induced cytopathogenicity in HeLa cells; format: functional
L1210 = experiment: Antiproliferative activity against mouse L1210 cells; format: functional, cell-based; summary of the method: as §1

Structure (SMILES): C=Cc1cn(C/C=C2\OC(=O)C(OCc3ccccc3)=C2OCc2ccccc2)c(=O)[nH]c1=O
- IC50 [1]: 7.6 µM
- IC50 (CCRF-CEM): 7.2 µM
- IC50 (HeLa): 14.5 µM
- IC50 (MCF7): 3.8 µM
- IC50 (MIA PaCa-2): 22 µM
- IC50 (HEp-2): 14.2 µM
- IC50 (SW-620): 15.6 µM
- IC50 (WI-38): 14.3 µM
- MIC (Human alphaherpesvirus 1 [2]): > 18 µM
- MIC (Human alphaherpesvirus 2): > 18 µM
- MIC [3]: > 18 µM
- MIC (Human alphaherpesvirus 1 [4]): > 18 µM
- MCC [5]: 87 µM
- MIC (Sindbis virus): > 18 µM
- MIC (Coxsackievirus B4): > 18 µM
- MIC (Punta Toro virus): > 18 µM
- MIC [6]: > 18 µM
- IC50 (L1210): 7.2 µM

Structure (SMILES): O=C1O/C(=C\Cn2cc(C#Cc3ccccc3)c(=O)[nH]c2=O)C(O)=C1O
- IC50 [1]: 8.2 µM
- IC50 (CCRF-CEM): 7.6 µM
- IC50 (HeLa): 2 µM
- IC50 (MCF7): 1 µM
- IC50 (MIA PaCa-2): 3 µM
- IC50 (HEp-2): 3 µM
- IC50 (SW-620): 4 µM
- IC50 (WI-38): 1 µM
- MIC (Human alphaherpesvirus 1 [2]): > 4 µM
- MIC (Human alphaherpesvirus 2): 4 µM (≈ 1.41 µg/mL)
- MIC [3]: 4 µM (≈ 1.41 µg/mL)
- MIC (Human alphaherpesvirus 1 [4]): > 4 µM
- MCC [5]: 20 µM
- MIC (Sindbis virus): > 4 µM
- MIC (Coxsackievirus B4): > 4 µM
- MIC (Punta Toro virus): > 4 µM
- MIC [6]: > 4 µM
- IC50 (L1210): 8.1 µM

Structure (SMILES): O=C1O/C(=C\Cn2cc(-c3ccco3)c(=O)[nH]c2=O)C(O)=C1O
- IC50 [1]: ≥ 500 µM
- IC50 (CCRF-CEM): 436 µM
- IC50 (HeLa): > 100 µM
- IC50 (MCF7): > 100 µM
- IC50 (MIA PaCa-2): > 100 µM
- IC50 (HEp-2): > 100 µM
- IC50 (SW-620): > 100 µM
- IC50 (WI-38): > 100 µM
- MIC (Human alphaherpesvirus 1 [2]): > 100 µM
- MIC (Human alphaherpesvirus 2): > 100 µM
- MIC [3]: > 100 µM
- MIC (Human alphaherpesvirus 1 [4]): > 100 µM
- MCC [5]: 100 µM
- MIC (Sindbis virus): > 100 µM
- MIC (Coxsackievirus B4): > 100 µM
- MIC (Punta Toro virus): > 100 µM
- MIC [6]: > 100 µM
- IC50 (L1210): ≥ 500 µM

Structure (SMILES): C#Cc1cn(C/C=C2\OC(=O)C(OCc3ccccc3)=C2OCc2ccccc2)c(=O)[nH]c1=O
- IC50 [1]: 7.2 µM
- IC50 (CCRF-CEM): 4.6 µM
- IC50 (HeLa): 3.2 µM
- IC50 (MCF7): 2.9 µM
- IC50 (MIA PaCa-2): 8.7 µM
- IC50 (HEp-2): 4.6 µM
- IC50 (SW-620): 5 µM
- IC50 (WI-38): 1.5 µM
- MIC (Human alphaherpesvirus 1 [2]): > 18 µM
- MIC (Human alphaherpesvirus 2): > 18 µM
- MIC [3]: > 18 µM
- MIC (Human alphaherpesvirus 1 [4]): > 18 µM
- MCC [5]: ≥ 18 µM
- MIC (Sindbis virus): > 18 µM
- MIC (Coxsackievirus B4): > 18 µM
- MIC (Punta Toro virus): > 18 µM
- MIC [6]: > 18 µM
- IC50 (L1210): 6.8 µM

Structure (SMILES): O=C1O/C(=C\Cn2cc(-c3ccccc3)c(=O)[nH]c2=O)C(O)=C1O
- IC50 [1]: 322 µM
- IC50 (CCRF-CEM): 282 µM
- IC50 (HeLa): > 100 µM
- IC50 (MCF7): > 100 µM
- IC50 (MIA PaCa-2): > 100 µM
- IC50 (HEp-2): > 100 µM
- IC50 (SW-620): > 100 µM
- IC50 (WI-38): > 100 µM
- MIC (Human alphaherpesvirus 1 [2]): > 100 µM
- MIC (Human alphaherpesvirus 2): > 100 µM
- MIC [3]: > 100 µM
- MIC (Human alphaherpesvirus 1 [4]): > 100 µM
- MCC [5]: 100 µM
- MIC (Sindbis virus): > 100 µM
- MIC (Coxsackievirus B4): > 100 µM
- MIC (Punta Toro virus): > 100 µM
- MIC [6]: > 100 µM
- IC50 (L1210): 354 µM

Structure (SMILES): CC(C)=CCc1cn(C/C=C2\OC(=O)C(OCc3ccccc3)=C2OCc2ccccc2)c(=O)[nH]c1=O
- IC50 [1]: 8.3 µM
- IC50 (CCRF-CEM): 7.7 µM
- IC50 (HeLa): 2 µM
- IC50 (MCF7): 4 µM
- IC50 (MIA PaCa-2): 5 µM
- IC50 (HEp-2): 2.6 µM
- IC50 (SW-620): 4 µM
- IC50 (WI-38): 2 µM
- MIC (Human alphaherpesvirus 1 [2]): 4 µM (≈ 2 µg/mL)
- MIC (Human alphaherpesvirus 2): 4 µM (≈ 2 µg/mL)
- MIC [3]: > 4 µM
- MIC (Human alphaherpesvirus 1 [4]): > 4 µM
- MCC [5]: 20 µM
- MIC (Sindbis virus): > 4 µM
- MIC (Coxsackievirus B4): > 4 µM
- MIC (Punta Toro virus): 4 µM (≈ 2 µg/mL)
- MIC [6]: > 4 µM
- IC50 (L1210): 8.2 µM

Structure (SMILES): O=C1O/C(=C\Cn2cc(-c3cccs3)c(=O)[nH]c2=O)C(O)=C1O
- IC50 [1]: > 500 µM
- IC50 (CCRF-CEM): > 500 µM
- IC50 (HeLa): > 100 µM
- IC50 (MCF7): > 100 µM
- IC50 (MIA PaCa-2): > 100 µM
- IC50 (HEp-2): > 100 µM
- IC50 (SW-620): > 100 µM
- IC50 (WI-38): > 100 µM
- MIC (Human alphaherpesvirus 1 [2]): > 100 µM
- MIC (Human alphaherpesvirus 2): > 100 µM
- MIC [3]: > 100 µM
- MIC (Human alphaherpesvirus 1 [4]): > 100 µM
- MCC [5]: 100 µM
- MIC (Sindbis virus): > 100 µM
- MIC (Coxsackievirus B4): > 100 µM
- MIC (Punta Toro virus): > 100 µM
- MIC [6]: > 100 µM
- IC50 (L1210): > 500 µM
